Bioassay records as filed in PubChem BioAssay.
Cl transport mod: modulators of human KCC2 chloride dependent transport. Q9H2X9. KCC2 cells, thallium flux FluoZin-2 fluorescence. B-score of Tl+ flux slope (higher = more flux/activation; lower = inhibition) at 10 µM. 190,000 compounds, 2.2% hits. AID 1456;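 active = thallium flux slope and its plate-corrected score both differing from the plate sample mean at a set confidence after two filtering rounds, in either direction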;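 also: slope of fluorescence scaled to starting intensity during 10 to 20 s after thallium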
WT yeast gro inh: growth inhibition of WT yeast, mitochondrial fusion screen; inhibition, % at 10 µM; 190,000 compounds, 2.1% hits; mitochondrial fusion phenotypic screen, WT strain; in the data active = inhibition above about 58%; tested in S. cerevisiae
Pf gamet viab: inhibitors of late stage P. falciparum gametocyte viability. P. falciparum stage V gametocytes, ATP luminescence, 24 h. inhibition, % at 10.9 µM. 150,000 compounds, 0.065% hits. AID 743093;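 active = inhibition above the mean plus 3 SD of compounds within the control limits, set per campaign, cut at about 38% in these data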
MT stabilize HCS: microtubule stabilization, imaging screen; HeLa tubulin immunostaining HCS, 24 h; share of cells brighter than vehicle mean+2SD; % tubulin-high responders, % at 10 µM; 200,000 compounds, 0.83% hits;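 active = plate Z-score above 3 for both tubulin-high and condensed-nucleus cell shares, with cell loss under 80%, at 10 µM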;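 also: anti alpha tubulin signal scored within the nucleus-defined area of each cell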
b-catenin transl: beta-catenin nuclear translocation modulation; HeLa beta-catenin nuclear translocation, immunofluorescence imaging; nuclear translocation activity, % at 5 µM; 190,000 compounds, 0.3% hits; AID 1665;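 active = nuclear translocation activity above 50% at 5 µM, with a well cell count of 50 or more; inconclusive = wells under 50 cells across six images, flagged as toxic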;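 also: per-cell ratio of nuclear to cytoplasmic median beta-catenin stain intensity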
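Read-out: Nuclear/cytoplasmic beta-catenin signal ratio, % activation | Assay system: Human HeLa cell line | Times: 24 h compound exposure at 37°C, 5% CO2 | Signal: Fluorescence imaging of beta-catenin antibody stain plus DAPI | Dosing: 5 µM primary, 0.02–20 µM confirmation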
KCC2 secondary: confirmation of human KCC2 transport modulators; shares compounds with Cl transport mod; HEK293-KCC2, thallium flux, FluoZin2 fluorescence; hits give high values; normalised thallium flux (F/F0 slope) at 10 µM; 3,700 compounds, 15% hits; AID 1713;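 active = thallium flux slope above the same plate's solvent-only control mean plus 3 SD; inconclusive = the two replicate wells disagree; inactive = no significant difference from solvent-only control wells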
KCC2 bumet counter: thallium flux persisting under bumetanide in KCC2 cells, counter-screen secondary assay | shares compounds with Cl transport mod | HEK293-KCC2 + bumetanide/ouabain, thallium flux FluoZin2; hits give high values | normalized thallium flux at 10 µM | 3,700 compounds, 49% hits | AID 1714;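 active = thallium entry rate above the same plate's blocked-transporter control wells by more than 3 SD; inconclusive = the two repeat wells disagree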;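 also: raw slope of fluorescence over initial fluorescence between 10 and 20 s after thallium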
KCC2 secondary2: confirmation of human KCC2 transport modulators | 3,700 compounds, 23% hits | shares compounds with Cl transport mod | HEK293-KCC2, thallium flux FluoZin2 fluorescence; actives lie on both sides; F/F0 rise rate, 10–20 s post-thallium | normalized thallium flux at 10 µM;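 active = thallium flux slope more than 3 SD above or below the plate's solvent-only control mean, mostly below; inconclusive = the two repeat wells disagreed; inactive = no significant shift from solvent-only controls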
HEK counter1: acts in parental HEK cells, KCC2 counter-screen; shares compounds with Cl transport mod; HEK293 parental cells, thallium flux FluoZin2, ouabain; baseline-ratio fluorescence slope, 10–20 s after thallium; thallium flux rate (normalised fluorescence) at 10 µM; 3,700 compounds, 46% hits;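 active = thallium flux rate significantly above the same plate's solvent-only control wells, beyond their mean plus 3 SD; inconclusive = the two replicate wells gave conflicting results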
KCC2 ouabain: KCC2 (human) modulation, ouabain retest | shares compounds with Cl transport mod | HEK293-KCC2, thallium flux FluoZin2 fluorescence; bidirectional: low = inhibitor, high = activator | raw Tl+ flux slope (below DMSO = inhibition, above = activation) at 10 µM | 3,700 compounds, 48% hits | AID 1717;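 active = thallium flux slope beyond 3 SD from same-plate DMSO control mean in most replicates, usually higher, sometimes lower; inconclusive = repeat tests gave conflicting results; inactive = no significant difference from controls in most replicates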;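 also: slope of initial-normalized fluorescence between seconds 10 and 20 after thallium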
HEK counter2: counter-screen for KCC2 modulators: effect in parental HEK293 cells | shares compounds with Cl transport mod | thallium flux FluoZin-2 fluorescence slope | thallium flux slope at 10 µM | 3,700 compounds, 33% hits | AID 1718;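 active = thallium flux slope above the same plate's solvent-control mean plus 3 SD in both duplicate wells; inconclusive = duplicate wells that disagreed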;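 also: run without ouabain in cells lacking the KCC2 cotransporter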
Each line names hits and unclear results; the compound was inactive in the other large screens (follow-up assays come after a bar, where shown). Most compounds without a hit are left out; they make up all but 4% or so of the library.

Cc1onc(-c2ccccc2Cl)c1C(=O)NCc1ccccn1	none (no result: Pf gamet viab)
CCCCN1C(=O)N(C)C2NC(=S)NC21 (stereo not given)	none (no result: WT yeast gro inh, MT stabilize HCS)
COc1cc(C(=O)NC(=S)N(C)Cc2ccccc2)cc(OC)c1OC	Cl transport mod 11 | KCC2 secondary 0.018 | KCC2 bumet counter 0.051 | KCC2 secondary2 inactive | HEK counter1 0.017 | KCC2 ouabain 0.033 | HEK counter2 0.012
COc1ccc(/C=C/C(=O)NCC(=O)N/N=C(/CCC(=O)O)c2ccccc2)cc1	none (no result: WT yeast gro inh, MT stabilize HCS)
CCOc1cc(NC(=O)c2cccs2)c(OCC)cc1NC(=O)CCC(=O)NCCN1CCOCC1	none (no result: Pf gamet viab)
CCC1SC2=NC(C)=C(C(=O)OC)C(c3ccc(C)cc3)N2C1=O (stereo not given)	none (no result: Pf gamet viab, b-catenin transl)
CC1(C)CC(n2c(=S)[nH]c3ccccc3c2=O)CCO1 (stereo not given)	Cl transport mod 14 | KCC2 secondary inactive | KCC2 bumet counter 0.035 | KCC2 secondary2 inactive | HEK counter1 0.022 | KCC2 ouabain 0.031 | HEK counter2 inconclusive
CC1CCCCN1C(=S)NC(=O)c1cccs1 (stereo not given)	Cl transport mod 36.4 (no result: WT yeast gro inh, MT stabilize HCS) | KCC2 secondary 0.0215 | KCC2 bumet counter 0.0572 | KCC2 secondary2 inactive | HEK counter1 0.0345 | KCC2 ouabain 0.0502 | HEK counter2 0.0164
CCc1ccc(Nc2nnc(SCC(=O)NCCN3C(=O)CSC3=O)s2)cc1	Cl transport mod -3.7 | KCC2 secondary inactive | KCC2 bumet counter inactive | KCC2 secondary2 inactive | HEK counter1 inactive | KCC2 ouabain inconclusive | HEK counter2 inactive
COc1ccc(-c2nc(Cn3c(SCc4ccc(F)cc4)nc4ccncc43)c(C)o2)cc1OC	Cl transport mod -3.52 (no result: Pf gamet viab, b-catenin transl) | KCC2 secondary inactive | KCC2 bumet counter inactive | KCC2 secondary2 inactive | HEK counter1 inconclusive | KCC2 ouabain inconclusive | HEK counter2 inactive
CCC1CCC2(CC1)NC(CO)(CO)CO2 (stereo not given)	Cl transport mod 4.96 (no result: Pf gamet viab) | KCC2 secondary inactive | KCC2 bumet counter inactive | KCC2 secondary2 inactive | HEK counter1 inactive | KCC2 ouabain inactive | HEK counter2 0.0111
O=C(CCNC(=O)OCc1ccccc1)NC1CCCCCC1	none
CCN(CC)c1ccc2c(C)c(-c3ccc(N)cc3)c(=O)oc2c1	Cl transport mod -5.1 (no result: Pf gamet viab) | KCC2 secondary inactive | KCC2 bumet counter 0.011 | KCC2 secondary2 inconclusive | HEK counter1 inactive | KCC2 ouabain 0.016 | HEK counter2 inactive
CCOC(=O)C1=C(C)Nc2nnnn2C1c1c[nH]c2ccccc12 (stereo not given)	none
CC(C)NC(=O)CSc1nnc(-c2ccc(F)cc2)c2ccccc12	none
COc1cc(-c2nc(CN3CCN(CC(C)C)C(=O)[C@@H]3C)c(C)o2)ccc1F	none
CC(/C=C/c1ccccc1)=N/NC(=O)c1cccc(Br)c1	Cl transport mod 10.5 | KCC2 secondary inactive | KCC2 bumet counter 0.0368 | KCC2 secondary2 inactive | HEK counter1 0.0371 | KCC2 ouabain 0.0299 | HEK counter2 0.0136
COc1cc(C(=O)NNC(=S)NC(=O)c2ccc(F)cc2)cc(OC)c1OC	Cl transport mod 6.5 (no result: WT yeast gro inh, MT stabilize HCS) | KCC2 secondary inactive | KCC2 bumet counter 0.015 | KCC2 secondary2 inactive | HEK counter1 0.014 | KCC2 ouabain inconclusive | HEK counter2 inactive
S=c1[nH]nc(C2(c3ccccc3)CCCC2)o1	Cl transport mod -3.1 (no result: WT yeast gro inh, MT stabilize HCS) | KCC2 secondary inactive | KCC2 bumet counter inactive | KCC2 secondary2 0.023 | HEK counter1 inactive | KCC2 ouabain 0.018 | HEK counter2 inactive
NC(=S)N=Nc1c(O)[nH]c2ccccc12	none
CN(C)CC(O)COc1ccc(-c2ccc(C#N)cc2)cc1 (stereo not given)	none (no result: Cl transport mod)
CN(C)S(=O)(=O)c1ccc(C(=O)Nc2nc(-c3ccccc3)c(C(=O)c3ccccc3)s2)cc1	none
O=C(CN1C(=O)NC2(CCCC2)C1=O)Nc1nc(-c2ccc(F)cc2)cs1	Cl transport mod -6.59 (no result: Pf gamet viab) | KCC2 secondary inactive | KCC2 bumet counter inactive | KCC2 secondary2 0.0273 | HEK counter1 inactive | KCC2 ouabain 0.0136 | HEK counter2 inactive
C/C(=N\NC(=O)c1ccccc1O)C1C(=O)c2ccccc2C1=O	Cl transport mod -3.8 (no result: b-catenin transl) | KCC2 secondary inactive | KCC2 bumet counter inactive | KCC2 secondary2 inactive | HEK counter1 inconclusive | KCC2 ouabain 0.015 | HEK counter2 inactive
COc1ccc(OC)c(-n2nnnc2SCC(=O)NCCc2ccccc2)c1	none (no result: Cl transport mod, WT yeast gro inh, Pf gamet viab) | KCC2 secondary inactive | KCC2 bumet counter inactive | KCC2 secondary2 inconclusive | HEK counter1 inactive | KCC2 ouabain inactive | HEK counter2 inactive
CC1(C)N(O)CC(c2cccs2)=[N+]1[O-]	Cl transport mod 2.9 | KCC2 secondary inactive | KCC2 bumet counter inactive | KCC2 secondary2 inactive | HEK counter1 inactive | KCC2 ouabain inactive | HEK counter2 inactive
COc1cc(OC)c(C(=O)/C=C/c2ccccc2)c(O)c1O	Cl transport mod -1.5 (no result: WT yeast gro inh, Pf gamet viab, MT stabilize HCS) | KCC2 secondary inactive | KCC2 bumet counter inconclusive | KCC2 secondary2 0.026 | HEK counter1 inactive | KCC2 ouabain inconclusive | HEK counter2 inactive
CCc1nnc(N2C(=N)SCC2=O)s1	none
COc1ccc(Cl)cc1C(=O)NNC(=O)C1COc2ccccc2O1 (stereo not given)	Cl transport mod 39 | KCC2 secondary inactive | KCC2 bumet counter 0.054 | KCC2 secondary2 inactive | HEK counter1 0.017 | KCC2 ouabain 0.043 | HEK counter2 0.012
O=c1c2sc3ccccc3c2[nH]c(=S)n1CCN1CCOCC1	Cl transport mod 8.63 | KCC2 secondary inactive | KCC2 bumet counter 0.0165 | KCC2 secondary2 inactive | HEK counter1 0.0191 | KCC2 ouabain 0.0245 | HEK counter2 0.0195
O=C(NC(=S)N1CCN(C/C=C/c2ccccc2)CC1)c1ccco1	Cl transport mod 4.21 | KCC2 secondary inactive | KCC2 bumet counter 0.0153 | KCC2 secondary2 inactive | HEK counter1 0.0136 | KCC2 ouabain inconclusive | HEK counter2 0.0162
